Results on 13 molecules are retold here after ChEMBL document CHEMBL1764963, “In vitro and QSAR studies of cucurbitacins on HepG2 and HSC-T6 liver cell lines” (Bioorg Med Chem, 2011).

As usually defined, the IC50 is the concentration needed to halve the response being measured. As usually defined, the EC50 is the concentration at which the effect is half-maximal. For orientation: inhibition means the percentage by which the read-out fell short of the control.

The source made the active and inactive calls. No cut-off for these calls is given here. Where only a bound is given, the exact number is not on record here.

Series [1] has as its system HepG2. The experiment in a line: Ratio of IC50 to EC50 for hepatoprotective activity in human HepG2 cells. In kind it is functional.
Series [2] deals with HepG2. The experiment in a line: (§1) Cytotoxicity against human HepG2 cells after 24 hrs assessed as inhibition of cell viability by MTT assay. The settings on record: for IC50: Homo sapiens, HepG2, 24 h. The series is classed as cell-based. In general terms: Tetrazolium assays rely on reduction of a dye to a coloured formazan, in cell work by metabolically active cells.
The subject of series [3] is HepG2. The experiment in a line: Ratio of IC50 for human HepG2 cells to IC50 for human HeLa cells. An outline of the steps: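 Both lines (HepG2 grown 10 days, HeLa 7 days, in EMEM/10% FBS) seeded 24 h in 2% FBS at 30,000 and 15,000 cells/ml. Five-fold serial dilutions over 5 wells for 24 h. Viability by MTT at 570 nm versus cell-free and untreated controls. IC50 derived from log IC50. Ratio taken of the two IC50 values.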

Series [4] in a line: Antiproliferative activity against serum-stimulated rat HSC-T6 cells after 24 hrs by MTT assay. In kind it is functional, cell-based. Particulars: HSC-T6, 24 h.
Series [5] is described as follows: Cytotoxicity against rat HSC-T6 cell after 24 hrs by MTT assay. In kind it is cell-based. Particulars: for IC50: Rattus norvegicus, HSC-T6, 24 h.
A short description of series [6]: Ratio of IC50 to EC50 for antiproliferative activity in rat HSC-T6 cells. In kind it is functional.
Series [7] concerns HepG2. The experiment in a line: Hepatoprotective activity in human HepG2 cells assessed as inhibition of CCl4-induced toxicity after 24 hrs by MTT assay. The arrangement: Activity: scale not given: the % may be the effect or the level left. Particulars: for EC50: Homo sapiens, HepG2, 24 h. The series is classed as functional, cell-based.
The test system of a further series is HeLa. The experiment in a line: Cytotoxicity against human HeLa cells after 24 hrs by MTT assay. The series is classed as functional, cell-based.
The test system of series [8] is HepG2. The experiment in a line: Hepatoprotective activity in human HepG2 cells assessed as protection against cell damage after 24 hrs by MTT assay. In kind it is functional.
The subject of series [9] is HepG2. The experiment in a line: Hepatoprotective activity in human HepG2 cells assessed as inhibition of CCl4-induced toxicity at 6.25% IC50 after 24 hrs by MTT assay. In kind it is functional, cell-based. An outline of the steps: (§2)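 HepG2 cells grown 10 days in EMEM with 10% FBS, then seeded 24 h at 30,000 cells/ml in 2% FBS. Test agent added together with CCl4 (4.5 x 10^-3 M) for 24 h. Silybin was tested at 1–200 uM. Cucurbitacins were tested at 0.5 and […] their IC50, then at 0.13 and 0.06. MTT read at 570 nm. % protection calculated against CCl4-only and media-only controls. Three experiments, ≥3 replicates each.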

Series [10] has as its system HepG2. The series is described as follows: Hepatoprotective activity in human HepG2 cells assessed as inhibition of CCl4-induced toxicity at 12.5% IC50 after 24 hrs by MTT assay. In kind it is functional, cell-based. In short, it runs like this:
as §2

A short description of series [11]: Inhibition of hyaluronidase activity at 71.68 mM.
Series [12] is described as follows: as §1. The series is classed as cell-based. The settings on record: human, HepG2 cells; read-out: INH.
Series [13] deals with Radical scavenging activity. The series is described as follows: Antioxidant activity assessed as DPPH radical scavenging activity at 64 uM after 10 mins. The series is classed as functional. In general terms: DPPH is a stable violet radical that fades when it is reduced.
In series [14] the test system is HepG2. The series is described as follows: Hepatoprotective activity in human HepG2 cells assessed as inhibition of CCl4-induced toxicity at 100 uM after 24 hrs by MTT assay. The series is classed as functional, cell-based. In short, it runs like this: as §2
A further series relates to HSC-T6. The series is described as follows: Cytotoxicity against rat HSC-T6 cell up to 300 uM after 24 hrs by MTT assay. The series is classed as functional, cell-based. An outline of the steps: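 HSC-T6 rat stellate cells grown 4-5 days in EMEM/10% FBS, then seeded 24 h at 100,000 cells/ml in 2% FBS. Medium replaced with compound in fresh 10% FBS medium, two-fold dilutions across seven wells, for 24 h. Viability by MTT (570 nm) relative to cell-free and untreated controls. Three experiments, ≥3 replicates each.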

The nature of series [15]: Antioxidant activity assessed as inhibition of free radical production at 0.58 mM within 6 mins by ABTS+ decolorization assay. In kind it is functional.

For the molecule `CC(=O)OC(C)(C)/C=C/C(=O)[C@](C)(O)[C@H]1[C@H](O)C[C@@]2(C)[C@@H]3CC=C4[C@H](C[C@H](O)C(=O)C4(C)C)[C@]3(C)C(=O)C[C@]12C` [CUCURBITACIN B], the “Ratio IC50/EC50” value stood at 3 in the series with HepG2 [1] and 205 in [6]. Further, the IC50 with HepG2 [2] turned out to be 27.7 µM; in series [5], 4.42 µM; with HeLa it was 0.8 µM. Moreover, the “Ratio IC50” value with HepG2 [3] amounted to 37. The figures for the EC50 (in series [4]; in the series on HepG2 [7]) were 0.02 µM and 10.5 µM, respectively. Moreover, in the series with HepG2 [8], the Activity was 40%.
`COC1=C[C@@H]2C(=CC[C@@H]3[C@@]2(C)C(=O)C[C@]2(C)[C@@H]([C@@](C)(O)C(=O)/C=C/C(C)(C)OC(C)=O)[C@H](OC(C)=O)C[C@@]32C)C(C)(C)C1=O`: the “Ratio IC50/EC50” value with HepG2 [1] is given as 5; in [6], 13. Further, the IC50 in the series with HepG2 [2] was 26 µM; in series [5], 11.5 µM; in the series on HeLa it was 3.2 µM. Besides, the “Ratio IC50” value in the series on HepG2 [3] was found to be 8. For the same molecule, the values for the concentration giving a half-maximal response (EC50) (in series [4]; in the series with HepG2 [7]) were 0.91 µM and 5.2 µM, respectively. Moreover, the Activity in the series on HepG2 [8] was 40%.
In the case of `CCCOC1=C[C@@H]2C(=CC[C@@H]3[C@@]2(C)C(=O)C[C@]2(C)[C@@H]([C@@](C)(O)C(=O)/C=C/C(C)(C)OC(C)=O)[C@H](O)C[C@@]32C)C(C)(C)C1=O`, the inhibition result in the series on HepG2 [9] and with HepG2 [10] was “inactive” throughout. Further, a half-maximal effect in series [4] (EC50) was put at 0.34 µM. Besides, the IC50 in series [5] is 2.75 µM; in the series on HeLa, 1.4 µM. Also, the Activity in the series on HepG2 [8] amounted to 40%.
In the case of `CC(=O)OC(C)(C)/C=C/C(=O)[C@](C)(O)[C@H]1[C@H](O)C[C@@]2(C)[C@@H]3CC=C4[C@@H](C=C(O)C(=O)C4(C)C)[C@]3(C)C(=O)C[C@]12C` [CUCURBITACIN E], the IC50 in the series on HepG2 [2] stood at 15.2 µM; in the series on HeLa, 0.1 µM. In addition, the figures for the EC50 (in [4]; in the series on HepG2 [7]) were 0.04 µM and 3.2 µM, respectively. Besides, the “inhibition (INH)” value in the series on HepG2 [7] was 74%. Further, the Activity in the series with HepG2 [8] turned out to be 40%.
As to `CC(C)(O)/C=C/C(=O)[C@](C)(O)[C@H]1[C@H](O)C[C@@]2(C)[C@@H]3CC=C4[C@@H](C[C@H](O)C(=O)C4(C)C)[C@]3(C)C(=O)C[C@]12C` [CUCURBITACIN D], the figures for the “Ratio IC50/EC50” value (with HepG2 [1]; in [6]) were 9 and 379, respectively. The IC50 with HepG2 [2] came to 77.3 µM; in [5], 26 µM; in the series with HeLa, 0.7 µM. Also, the “Ratio IC50” value in the series with HepG2 [3] is reported as 107. For the same molecule, the results for the EC50 (in series [4]; with HepG2 [7]) were 0.07 µM and 9 µM, respectively. In addition, the “inhibition (INH)” value in the series on HepG2 [7] was determined as 74%. Further, the Activity with HepG2 [8] worked out at 40%.
In the case of `CCOC1=C[C@@H]2C(=CC[C@@H]3[C@@]2(C)C(=O)C[C@]2(C)[C@@H]([C@@](C)(O)C(=O)/C=C/C(C)(C)OC(C)=O)[C@H](O)C[C@@]32C)C(C)(C)C1=O`, the results for the IC50 (in the series with HepG2 [2]; in series [5]; in the series with HeLa) were 5.1 µM, 3.5 µM and 1.1 µM, respectively. Also, the “Ratio IC50” value in the series on HepG2 [3] worked out at 5. The EC50 in series [4] turned out to be 0.27 µM. Moreover, the “Ratio IC50/EC50” value in series [6] is reported as 13. Further, the Activity is reported as less than 50% in the series on HepG2 [7] and 40% with HepG2 [8].
In series [11], `CCCCC1C(=O)N(c2ccccc2)N(c2ccccc2)C1=O` yielded an inhibition of 50%.
Turning to `ClC(Cl)(Cl)Cl` [CARBON TETRACHLORIDE], the cytotoxicity at 24 h in series [12] came to 50%.
As for `O=C1O[C@H]([C@@H](O)CO)C(O)=C1O`, the inhibition in [13] turned out to be 50%.
Take `COC1=C[C@@H]2C(=CC[C@@H]3[C@@]2(C)C(=O)C[C@]2(C)[C@@H]([C@@](C)(O)C(=O)/C=C/C(C)(C)O)[C@H](O)C[C@@]32C)C(C)(C)C1=O`: the “Ratio IC50/EC50” value was found to be 3 with HepG2 [1] and 60 in series [6]. Further, the IC50 stood at 15 µM in the series with HepG2 [2] and 6.37 µM in series [5]. In addition, the EC50 stood at 0.11 µM in series [4] and 5.25 µM with HepG2 [7]. Also, the “inhibition (INH)” value in the series with HepG2 [7] stood at 74%. Also, the Activity in the series with HepG2 [8] was found to be 40%.
`COc1cc(C2Oc3cc([C@H]4Oc5cc(O)cc(O)c5C(=O)[C@@H]4O)ccc3OC2CO)ccc1O` (stereo partly specified) [SILIBININ]: the Activity result in the series on HepG2 [2] (human, hepg2, 24 h) was “Non-toxic”; in series [5] (rat, hsc-t6, 24 h), “Non-toxic”; in the series with HSC-T6, “Not toxic”; in the series with HepG2 [8], 40%. Moreover, the 50% effective concentration (EC50) in series [4] was 18.8 µM; in the series on HepG2 [7] it was 45 µM. Moreover, the inhibition result with HepG2 [14] was “Active”.
In the case of `CC(=O)OC(C)(C)/C=C/C(=O)[C@](C)(O)[C@H]1[C@H](O)C[C@@]2(C)[C@@H]3CC=C4[C@@H](C=C(O[C@@H]5O[C@H](CO)[C@@H](O)[C@H](O)[C@H]5O)C(=O)C4(C)C)[C@]3(C)C(=O)C[C@]12C`, the “Ratio IC50/EC50” value came out at 5 in the series with HepG2 [1] and 31 in series [6]. The IC50 in the series on HepG2 [2] turned out to be 227 µM; in [5], 102 µM; in the series with HeLa, 37 µM. For the same molecule, in the series on HepG2 [3], the “Ratio IC50” value turned out to be 6. For the same molecule, the EC50 in series [4] stood at 3.28 µM; in the series on HepG2 [7] it was 45.3 µM. In addition, in the series with HepG2 [8], the Activity stood at 40%.
Regarding `Cc1c(C)c2c(c(C)c1O)CCC(C)(C(=O)O)O2` (stereo unspecified), the inhibition in [15] amounted to 50%.
